Source: ChEMBL document CHEMBL4017524, “A Novel Arylurea Fatty Acid That Targets the Mitochondrion and Depletes Cardiolipin To Promote Killing of Breast Cancer Cells” (J Med Chem, 2017)
Active and inactive are the calls of the source. The rule behind the calls is not given here.

What was measured:
[1] = system: MDA-MB-231; assay: Cytotoxicity against human MDA-MB-231 cells assessed as decrease in ATP production at 10 uM after 24 to 48 hrs by CellTiter-Glo luminescent assay; format: functional, cell-based
[2] = system: MDA-MB-231; assay: Induction of apoptosis in human MDA-MB-231 cells assessed as mitochondrial membrane disruption by measuring red to green fluorescence ratio at 10 uM after 24 hrs by JC-1 staining based microscopic method relative to control; format: functional
Outline: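 Cells exposed for 24 h at 10 µM, then stained with the cationic dye JC-1. Red (aggregate, intact inner membrane) to green (monomer) fluorescence ratio expressed relative to DMSO control. Mean±SEM of three experiments.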

[3] = system: MDA-MB-231; assay: Induction of apoptosis in human MDA-MB-231 cells assessed as mitochondrial membrane disruption at 10 uM after 6 hrs by JC-1/Hoechst 33342 staining based fluorescence microscopic assay; format: functional, cell-based
Outline: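 Treatment with 10 µM or DMSO for 6 h. Cells were washed twice with serum-free medium, then incubated with JC-1 in serum-free medium at 37°C for 20 min. Hoechst 33342 nuclear counterstain, then fluorescence microscopy of green monomers versus red aggregates.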

[4] = system: MDA-MB-231; assay: Cytotoxicity against human MDA-MB-231 cells assessed as decrease in cell adherence at 40 uM after 48 hrs by crystal violet staining based assay; format: functional
[5] = system: MDA-MB-231; assay: Cytotoxicity against human MDA-MB-231 cells assessed as decrease in cell viability at 40 uM after 48 hrs by crystal violet staining based assay; format: functional
[6] = system: MDA-MB-231; assay: Induction of apoptosis in human MDA-MB-231 cells assessed as increase in caspases 3/7 activity at 10 uM after 48 hrs by Caspase-Glo assay; format: functional, cell-based

SMILES	Activity [1]	Activity [2]	Activity [3]	Activity [4]	Activity [5]	Activity [6]
COc1ccc(NC(=O)NCCCCCCCCCCCCCCCC(=O)O)cc1	inactive	inactive				
O=C(O)CCCCCCCCCCCCCCCNC(=O)Nc1ccc(Cl)cc1	inactive	inactive				
CNC(=O)c1cc(Oc2ccc(NC(=O)Nc3ccc(Cl)c(C(F)(F)F)c3)cc2)ccn1			Active			
O=C(O)CCCCCCCCCCCCCCCNC(=O)Nc1ccc(F)cc1	inactive	inactive				
Cc1ccc(NC(=O)NCCCCCCCCCCCCCCCC(=O)O)cc1	inactive	inactive				
Cc1cc(NC(=O)NCCCCCCCCCCCCCCCC(=O)O)ccc1Cl	inactive	inactive		inactive	inactive	inactive
